The values below come from ChEMBL document CHEMBL3861952, “Donepezil-like multifunctional agents: Design, synthesis, molecular modeling and biological evaluation” (Eur J Med Chem, 2016).

Data set [1] addresses T1, Amine oxidase [flavin-containing] B (Homo sapiens, UniProt P27338).
T1 sequence (P27338 whole entry): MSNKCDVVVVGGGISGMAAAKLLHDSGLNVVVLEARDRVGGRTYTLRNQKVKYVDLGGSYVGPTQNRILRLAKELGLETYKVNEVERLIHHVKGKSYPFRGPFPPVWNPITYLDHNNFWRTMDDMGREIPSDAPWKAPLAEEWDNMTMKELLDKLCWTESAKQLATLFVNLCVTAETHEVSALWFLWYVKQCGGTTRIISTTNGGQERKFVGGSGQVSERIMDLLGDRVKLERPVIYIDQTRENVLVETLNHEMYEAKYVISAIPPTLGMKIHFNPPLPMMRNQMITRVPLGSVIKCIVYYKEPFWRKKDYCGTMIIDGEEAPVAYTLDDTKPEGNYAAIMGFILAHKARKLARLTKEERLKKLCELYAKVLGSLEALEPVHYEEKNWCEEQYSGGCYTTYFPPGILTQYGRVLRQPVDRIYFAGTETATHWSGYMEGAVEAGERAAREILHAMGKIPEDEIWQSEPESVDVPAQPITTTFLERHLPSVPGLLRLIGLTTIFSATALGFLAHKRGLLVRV
Put plainly: Inhibition of human recombinant MAOB using p-tyramine as substrate preincubated for 30 mins followed by substrate addition measured for 1 hr by horse-radish peroxidase/amplex red-based fluorometric method.

Data set [2] concerns the target T2, Cholinesterase (Homo sapiens, UniProt P06276). Put plainly: Inhibition of human recombinant BuChE expressed in HEK293 cells using S-butyrylthiocholine iodide as substrate preincubated for 30 mins followed by substrate addition measured after 30 mins by Ellman's method. The essentials: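 Ellman assay in 0.1 M phosphate buffer pH 8.0 with 0.05 U/mL BuChE and 0.35 mM DTNB. Serial inhibitor dilutions pre-incubated 30 min at 37 °C, then 0.5 mM S-butyrylthiocholine iodide (final) added. Reaction followed at least 30 min at 405 nm. IC50 from dose-response curves; mean ± S.E.M., at least three experiments in triplicate.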
On the technique in general: Ellman's reagent forms a yellow product with free thiols.

Data set [3] addresses T3, Acetylcholinesterase (Homo sapiens, UniProt P22303). Put plainly: Inhibition of human recombinant AChE expressed in HEK293 cells using acetylthiocholine iodide as substrate preincubated for 30 mins followed by substrate addition measured after 30 mins by Ellman's method.
Data set [4] deals with T4, Amine oxidase [flavin-containing] A (Homo sapiens, UniProt P21397).
T4 sequence (P21397 whole entry): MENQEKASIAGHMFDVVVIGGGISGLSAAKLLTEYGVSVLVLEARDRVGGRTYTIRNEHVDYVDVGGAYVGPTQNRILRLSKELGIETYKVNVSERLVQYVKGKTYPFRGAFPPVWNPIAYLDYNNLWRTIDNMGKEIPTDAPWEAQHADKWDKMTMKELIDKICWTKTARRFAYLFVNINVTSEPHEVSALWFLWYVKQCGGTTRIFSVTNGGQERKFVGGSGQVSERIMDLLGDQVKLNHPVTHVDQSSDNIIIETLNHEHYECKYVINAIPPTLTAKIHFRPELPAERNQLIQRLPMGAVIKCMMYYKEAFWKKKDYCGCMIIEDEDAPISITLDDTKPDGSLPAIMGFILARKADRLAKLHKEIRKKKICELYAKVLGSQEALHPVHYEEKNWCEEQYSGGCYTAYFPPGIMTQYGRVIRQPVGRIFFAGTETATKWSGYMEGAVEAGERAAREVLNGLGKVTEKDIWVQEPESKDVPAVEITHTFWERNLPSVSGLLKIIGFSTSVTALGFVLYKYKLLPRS
Put plainly: Inhibition of human recombinant MAOA using p-tyramine as substrate preincubated for 30 mins followed by substrate addition measured for 1 hr by horse-radish peroxidase/amplex red-based fluorometric method.

Data set [5] deals with T3, Acetylcholinesterase. Put plainly: Mixed-type inhibition of human recombinant AChE expressed in HEK293 cells using acetylthiocholine iodide as substrate preincubated for 30 mins followed by substrate addition measured after 30 mins by Lineweaver-Burk plot analysis.
For data set [6], the target named is T2, Cholinesterase. Put plainly: Mixed-type inhibition of human recombinant BuChE expressed in HEK293 cells using S-butyrylthiocholine iodide as substrate preincubated for 30 mins followed by substrate addition measured after 30 mins by Lineweaver-Burk plot analysis.
Data set [7] deals with T4, Amine oxidase [flavin-containing] A. Put plainly: Inhibition of human recombinant MAOA using p-tyramine as substrate measured for 1 hr by horse-radish peroxidase/amplex red-based fluorometric method. The essentials: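 Human recombinant MAO-A (360 mU/mL) pre-incubated 30 min at 37 °C with serial inhibitor dilutions. Reaction started with 1 mM p-tyramine, 40 U/mL HRP and 25 μM Amplex UltraRed (final) in 0.25 mM sodium phosphate pH 7.4. Resorufin fluorescence (ex 530/em 590) read continuously ≥1 h. Water controls, no-substrate blanks. IC50 from dose-response curves; mean ± S.E.M., ≥3 experiments in triplicate.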

For data set [8] the target is unchanged. Put plainly: Inhibition of human recombinant MAOA using p-tyramine as substrate preincubated for 15 mins followed by substrate addition measured for 1 hr by horse-radish peroxidase/amplex red-based fluorometric method. In a few lines:
(§1)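 Time-dependent series: hrMAO-A pre-incubated with increasing inhibitor concentrations for varied times (0–240 min) before addition of p-tyramine. Fluorometric HRP/Amplex UltraRed read-out as in the standard assay (1 mM p-tyramine, pH 7.4 phosphate, ex 530/em 590). IC50 derived from a dose-response curve at each pre-incubation time.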

For data set [9] the target is unchanged. Put plainly: Inhibition of human recombinant MAOA using p-tyramine as substrate preincubated for 60 mins followed by substrate addition measured for 1 hr by horse-radish peroxidase/amplex red-based fluorometric method. In a few lines: as §1
The nature of data set [10]: Metal chelating activity of the compound assessed as compound-Cu2+ complex formation at 10 uM after 5 mins by UV-Vis spectrophotometric method. Format: physicochemical. In a few lines:
(§2)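 Run in distilled water at room temperature: UV-Vis spectra (220–300 nm, 1 cm quartz) of 10 μM compound with CuSO4 or ZnSO4 at 1–5 μM. Complexation followed at 262 nm. Stoichiometry by Job's method: 21 mixtures, total concentration 10 μM, proportions varied 0–100%.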

For data set [11], the target named is T4, Amine oxidase [flavin-containing] A. Put plainly: Inhibition of human recombinant MAOA using p-tyramine as substrate preincubated for 120 mins followed by substrate addition measured for 1 hr by horse-radish peroxidase/amplex red-based fluorometric method. The essentials:
as §1

For data set [12] the target is unchanged. Put plainly: Inhibition of human recombinant MAOA using p-tyramine as substrate preincubated for 180 mins followed by substrate addition measured for 1 hr by horse-radish peroxidase/amplex red-based fluorometric method. In a few lines: as §1
The target is the same in data set [13]. Put plainly: Inhibition of human recombinant MAOA using p-tyramine as substrate preincubated for 240 mins followed by substrate addition measured for 1 hr by horse-radish peroxidase/amplex red-based fluorometric method. The essentials:
as §1

Data set [14] can be described thus: Metal chelating activity of the compound assessed as compound-Zn2+ complex formation at 10 uM after 15 hrs by UV-Vis spectrophotometric method. Format: physicochemical. The essentials: as §2

A word on the IC50: it is the point on the concentration scale where inhibition reaches its midpoint. Broadly, the Ki is a measure of affinity in units of concentration, obtained from inhibition or displacement.

T3 sequence (P22303 whole entry): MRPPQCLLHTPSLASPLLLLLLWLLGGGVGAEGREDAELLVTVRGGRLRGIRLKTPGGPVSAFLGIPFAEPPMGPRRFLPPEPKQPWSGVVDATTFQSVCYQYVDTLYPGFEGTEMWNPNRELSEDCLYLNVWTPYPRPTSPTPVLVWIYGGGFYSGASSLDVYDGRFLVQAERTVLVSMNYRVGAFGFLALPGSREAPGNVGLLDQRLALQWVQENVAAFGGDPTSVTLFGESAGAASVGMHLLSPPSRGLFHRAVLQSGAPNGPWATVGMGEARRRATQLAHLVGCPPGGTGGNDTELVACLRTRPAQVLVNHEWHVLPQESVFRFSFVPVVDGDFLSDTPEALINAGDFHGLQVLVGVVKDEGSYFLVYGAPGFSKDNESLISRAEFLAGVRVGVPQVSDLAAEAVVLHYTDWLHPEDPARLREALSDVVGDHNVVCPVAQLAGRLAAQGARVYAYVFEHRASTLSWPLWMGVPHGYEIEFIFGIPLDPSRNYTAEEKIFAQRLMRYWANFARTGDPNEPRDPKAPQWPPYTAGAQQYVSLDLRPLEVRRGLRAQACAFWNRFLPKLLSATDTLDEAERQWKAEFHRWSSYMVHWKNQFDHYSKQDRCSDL
T2 sequence (P06276 whole entry): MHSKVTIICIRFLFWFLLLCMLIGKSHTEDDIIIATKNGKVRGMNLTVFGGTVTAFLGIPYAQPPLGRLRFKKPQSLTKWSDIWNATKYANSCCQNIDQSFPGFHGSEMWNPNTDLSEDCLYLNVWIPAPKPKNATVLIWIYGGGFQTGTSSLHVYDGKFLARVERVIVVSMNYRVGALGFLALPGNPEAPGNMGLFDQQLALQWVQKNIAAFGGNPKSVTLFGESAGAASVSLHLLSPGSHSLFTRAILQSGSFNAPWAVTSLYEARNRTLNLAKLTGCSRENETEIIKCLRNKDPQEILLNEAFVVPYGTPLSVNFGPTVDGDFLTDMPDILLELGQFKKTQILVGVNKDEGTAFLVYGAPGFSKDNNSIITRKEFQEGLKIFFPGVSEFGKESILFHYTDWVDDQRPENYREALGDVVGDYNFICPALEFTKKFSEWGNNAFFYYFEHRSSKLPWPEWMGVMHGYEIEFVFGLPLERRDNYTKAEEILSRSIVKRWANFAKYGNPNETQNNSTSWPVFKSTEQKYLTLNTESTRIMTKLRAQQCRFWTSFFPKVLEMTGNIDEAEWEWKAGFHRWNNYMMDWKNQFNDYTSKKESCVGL

In the case of `C#CCN(Cc1ccc2cccc(O)c2n1)C(C#N)C1CCN(Cc2ccccc2)CC1` (centres undefined), the IC50 was > 100 µM in data set [1], 0.03 µM at Cholinesterase [2], 64.2 µM on Acetylcholinesterase [3] and 10.2 µM in [4].
In the same order, the values of `C#CCN(CCC1CCN(Cc2ccccc2)CC1)Cc1ccc2cccc(O)c2n1` are > 100 µM, 0.079 µM, 4.1 µM and 35.6 µM.
Turning to `C#CCN(Cc1ccc2cccc(O)c2n1)C(C#N)CCC1CCN(Cc2ccccc2)CC1` (centres undefined), the Ki on Acetylcholinesterase [5] came out at 0.0149 µM; on Cholinesterase [6], 0.0525 µM; on Cholinesterase [2], 0.052 µM; on Acetylcholinesterase [3], 0.015 µM. The IC50 is > 100 µM in [1]; 187 µM in [7]; 0.039 µM on Cholinesterase [2]; 0.029 µM at Acetylcholinesterase [3]; 20.8 µM in data set [8]; 6.2 to 10.1 µM in data set [4]. Also, the IC50 worked out at 3.8 µM in data set [9], 1.9 µM in data set [11], 1.6 µM in data set [12] and 1.1 µM in data set [13]. In addition, the result in [10] and in [14] was Active.
For the compound `C#CCN(Cc1ccc2cccc(O)c2n1)C(C#N)CC1CCN(Cc2ccccc2)CC1` (centres undefined), the IC50 in data set [1] was > 100 µM; at Cholinesterase [2], 0.002 µM; at Acetylcholinesterase [3], 3.3 µM; in [4] it was 12.2 µM.
In the case of `C#CCN(C)CCCOc1ccc(Cl)cc1Cl` [CLORGILINE], the IC50 on Cholinesterase [2] and at Acetylcholinesterase [3] was > 500 µM each time.
As to `C#CCN(Cc1ccc2cccc(O)c2n1)CC1CCN(Cc2ccccc2)CC1`, the IC50 was > 100 µM in data set [1], 0.064 µM at Cholinesterase [2], 9.7 µM on Acetylcholinesterase [3] and 46.5 µM in data set [4].
The corresponding values for `C#CCN(CCCC1CCN(Cc2ccccc2)CC1)Cc1ccc2cccc(O)c2n1` are > 100 µM, 0.023 µM, 1.5 µM and 37 µM.
In the same order, the values of `C#CCN(Cc1ccc(O)c2ncccc12)C(C#N)CCC1CCN(Cc2ccccc2)CC1` (centres undefined) are 11.8 µM, 2.1 µM, 0.35 µM and 6.7 µM.
With `C#CCN(C)[C@H](C)Cc1ccccc1` [SELEGILINE], the IC50 at Cholinesterase [2] and on Acetylcholinesterase [3] was > 500 µM in each case.
